Results from ChEMBL document CHEMBL3351935, “The synthesis, antimalarial activity and CoMFA analysis of novel aminoalkylated quercetin analogs” (Bioorg Med Chem Lett, 2015).
≈ marks a conversion by molar mass, not a printed value.

Tests used:
[1] = Aqueous solubility of the compound at 1 mM by UV spectroscopic assay; format: physicochemical; settings: buffer
In short: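 Modified UV-spectroscopic method on the free base. A 1 mM DMSO stock was diluted to 4, 8, 12, 16 and 20 μM (2% DMSO in water) to build calibration curves. Each compound was suspended in medium to saturation, centrifuged at 8000 rpm for 10 min and filtered. Absorbance was read at 280 nm, 25 °C, and concentration was taken from the calibration best-fit line.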

Plasmodium falciparum [2] = test: Antimalarial activity against chloroquine-resistant/mefloquine-sensitive Plasmodium falciparum W2 by malaria SYBR green 1-based fluorescence (MSF) assay; format: functional, organism-based
Plasmodium falciparum [3] = test: Antimalarial activity against chloroquine /mefloquine/pyrimethamine-resistant Plasmodium falciparum C235 by malaria SYBR green 1-based fluorescence (MSF) assay; format: functional, organism-based
Plasmodium falciparum [4] = test: Antimalarial activity against chloroquine-sensitive/mefloquine-resistant Plasmodium falciparum D6 by malaria SYBR green 1-based fluorescence (MSF) assay; format: functional, organism-based
Plasmodium falciparum [5] = test: Antigametocytocidal activity against Plasmodium falciparum NF54-pfs16-[…] late (4 to 6) gametocyte assessed as viability after 72 hrs by MitoTracker Red CM-H2XRos/micro-plate confocal imaging system; format: functional, organism-based; settings: NF54, 72 h
Plasmodium falciparum [6] = test: Antigametocytocidal activity against Plasmodium falciparum NF54-pfs16-[…] early (1 to 3) gametocyte assessed as viability after 72 hrs by MitoTracker Red CM-H2XRos/micro-plate confocal imaging system; format: functional, organism-based; settings: NF54, 72 h
Plasmodium falciparum [7] = test: Antigametocytocidal activity against Plasmodium falciparum NF54-pfs16-[…] late (4 to 6) gametocyte assessed as viability at 40 uM after 72 hrs by MitoTracker Red CM-H2XRos/micro-plate confocal imaging system; format: functional; settings: NF54, 72 h
Plasmodium falciparum [8] = test: Antigametocytocidal activity against Plasmodium falciparum NF54-pfs16-[…] late (4 to 6) gametocyte assessed as viability at 120 uM after 72 hrs by MitoTracker Red CM-H2XRos/micro-plate confocal imaging system; format: functional; settings: NF54, 72 h
[9] = biological target: Intercellular adhesion molecule 1 (Homo sapiens) (UniProt P05362); test: Inhibition of human type O erythrocyte ICAM1-mediated Plasmodium falciparum infection with at 50 uM
Sequence of Intercellular adhesion molecule 1 (Homo sapiens) (P05362 whole entry): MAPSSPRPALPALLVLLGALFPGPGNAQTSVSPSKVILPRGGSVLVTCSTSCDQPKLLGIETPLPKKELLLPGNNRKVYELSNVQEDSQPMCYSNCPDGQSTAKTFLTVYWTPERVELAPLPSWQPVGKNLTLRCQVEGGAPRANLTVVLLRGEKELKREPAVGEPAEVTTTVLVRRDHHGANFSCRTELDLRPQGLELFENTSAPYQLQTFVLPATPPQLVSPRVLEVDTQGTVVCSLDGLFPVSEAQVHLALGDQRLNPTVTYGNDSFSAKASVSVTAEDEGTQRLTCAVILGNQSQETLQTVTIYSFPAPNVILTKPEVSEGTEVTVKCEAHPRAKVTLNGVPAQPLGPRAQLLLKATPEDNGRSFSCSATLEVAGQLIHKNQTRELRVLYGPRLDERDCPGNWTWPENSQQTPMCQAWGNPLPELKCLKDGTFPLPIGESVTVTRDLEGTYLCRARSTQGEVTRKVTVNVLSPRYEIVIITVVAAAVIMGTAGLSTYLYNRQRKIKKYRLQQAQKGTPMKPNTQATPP

Structure (SMILES)	solubility at 1000 µM [1]	IC50 (Plasmodium falciparum [2])	IC50 (Plasmodium falciparum [3])	IC50 (Plasmodium falciparum [4])	IC50 (Plasmodium falciparum [5])	IC50 (Plasmodium falciparum [6])	inhibition at 40 µM (Plasmodium falciparum [7])	inhibition at 120 µM (Plasmodium falciparum [8])	inhibition [9]
O=c1c(O)c(-c2ccc(O)c(O)c2)oc2c(CNCc3cccc(F)c3)c(O)cc(O)c12	123 µM (≈ 54 µg/mL)	690 nM	620 nM	510 nM					
O=c1c(O)c(-c2ccc(O)c(O)c2)oc2cc(O)cc(O)c12 [QUERCETIN]	44 µM (≈ 13.3 µg/mL)	2900 nM	13000 nM	9000 nM					
O=c1c(O)c(-c2ccc(O)c(O)c2)oc2c(CNCC3CCCO3)c(O)cc(O)c12 (stereo unspecified)	39 µM (≈ 16.2 µg/mL)	> 2210 nM	> 2210 nM	> 2210 nM					
O=c1c(O)c(-c2ccc(O)c(O)c2)oc2c(CNCCc3ccc(F)cc3)c(O)cc(O)c12	136 µM (≈ 61.7 µg/mL)	290 nM	150 nM	140 nM					
CN1CCN(Cc2c(O)cc(O)c3c(=O)c(O)c(-c4ccc(O)c(O)c4)oc23)CC1	131 µM (≈ 54.3 µg/mL)	2400 nM	5300 nM	2900 nM					
O=c1c(O)c(-c2ccc(O)c(O)c2)oc2c(CNCCc3ccccc3Cl)c(O)cc(O)c12	85 µM (≈ 39.9 µg/mL)	290 nM	260 nM	250 nM					
O=c1c(O)c(-c2ccc(O)c(O)c2)oc2c(CNCc3ccc(Cl)cc3)c(O)cc(O)c12	110 µM (≈ 50.1 µg/mL)	590 nM	430 nM	370 nM					
COc1ccc(C[C@H](N)C(=O)N[C@H]2[C@@H](O)[C@H](n3cnc4c(N(C)C)ncnc43)O[C@@H]2CO)cc1 [PUROMYCIN]					194 nM	175 nM			
O=c1c(O)c(-c2ccc(O)c(O)c2)oc2c(CNCCc3cccc(Cl)c3)c(O)cc(O)c12	199 µM (≈ 93.5 µg/mL)	79 nM	80 nM	69 nM		6790 nM	100%		
O=c1c(O)c(-c2ccc(O)c(O)c2)oc2c(CNCc3ccccc3)c(O)cc(O)c12	49 µM (≈ 20.6 µg/mL)	> 2180 nM	> 2180 nM	> 2180 nM					
O=c1c(O)c(-c2ccc(O)c(O)c2)oc2c(CNCCc3cccc(F)c3)c(O)cc(O)c12	275 µM (≈ 125 µg/mL)	130 nM	88 nM	69 nM					
O=c1c(O)c(-c2ccc(O)c(O)c2)oc2c(CNCCc3ccc(Cl)cc3Cl)c(O)cc(O)c12	168 µM (≈ 84.7 µg/mL)	71 nM	79 nM	65 nM		9670 nM	100%		
O=c1c(O)c(-c2ccc(O)c(O)c2)oc2c(CNCCc3ccc(Cl)cc3)c(O)cc(O)c12	99 µM (≈ 46.5 µg/mL)	1900 nM	1200 nM	830 nM					
C[C@H]1[C@H](OC(=O)CCC(=O)O)O[C@@H]2O[C@@]3(C)CC[C@H]4[C@H](C)CC[C@@H]1[C@@]24OO3 [ARTESUNATE]						3 nM			
O[C@@H](c1cc(C(F)(F)F)nc2c(C(F)(F)F)cccc12)[C@H]1CCCCN1 [(S,R)-MEFLOQUINE]		7 nM	77 nM						
O=c1c(O)c(-c2ccc(O)c(O)c2)oc2c(CNCc3ccc(F)cc3)c(O)cc(O)c12	212 µM (≈ 93.2 µg/mL)	720 nM	700 nM	410 nM					
CCN(CC)CCCC(C)Nc1ccnc2cc(Cl)ccc12 (stereo unspecified) [CHLOROQUINE]								100%	
O=c1c(O)c(-c2ccc(O)c(O)c2)oc2c(CNCCc3c(Cl)cccc3Cl)c(O)cc(O)c12	199 µM (≈ 100 µg/mL)	230 nM	150 nM	160 nM					
O=c1c(O)c(-c2ccc(O)c(O)c2)oc2c(CNCCc3ccccc3F)c(O)cc(O)c12	95 µM (≈ 43.1 µg/mL)	240 nM	180 nM	110 nM					
O=C(O[C@@H]1Cc2c(O)cc(O)cc2O[C@@H]1c1cc(O)c(O)c(O)c1)c1cc(O)c(O)c(O)c1 [EPIGALOCATECHIN GALLATE]		1400 nM	610 nM	73 nM					85%
O=c1c(O)c(-c2ccc(O)c(O)c2)oc2c(CNCc3cccc(Cl)c3)c(O)cc(O)c12	107 µM (≈ 48.8 µg/mL)	260 nM	220 nM	190 nM					
O=c1c(O)c(-c2ccc(O)c(O)c2)oc2c(CN3CCCCC3)c(O)c(CN3CCCCC3)c(O)c12	247 µM (≈ 123 µg/mL)	1200 nM	3100 nM	1700 nM					
O=c1c(O)c(-c2ccc(O)c(O)c2)oc2c(CNCCc3ccccc3)c(O)cc(O)c12	41 µM (≈ 17.9 µg/mL)	> 2120 nM	> 2120 nM	2110 nM					
Oc1cc(O)c2c(c1)O[C@H](c1ccc(O)c(O)c1)[C@@H](O)C2 [CIANIDANOL]		6000 nM	5900 nM	6700 nM					
O=c1c(O)c(-c2ccc(O)c(O)c2)oc2c(CNCc3ccco3)c(O)cc(O)c12	40 µM (≈ 16.5 µg/mL)	> 2230 nM	> 2230 nM	> 2230 nM					
C[C@@H]1CC[C@H]2[C@@H](C)C(=O)O[C@@H]3O[C@@]4(C)CC[C@@H]1[C@]32OO4 [ARTEMISININ]		7 nM	13 nM	9 nM					
